# Screening results (PubChem BioAssay)
# Tb MetRS inh = T. brucei MetRS inhibitors, primary screen, biochemical, luminescence | inhibition, % at 11.9 µM | purified T. brucei MetRS, ATP depletion, Kinase-Glo luminescence | hit rate 0.4% among 360,000;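 active means inhibition above a per-plate cutoff of the control wells' mean inhibition plus 3 SD, cut at about 5.5% in these data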;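 further: 0% = DMSO wells median and 100% = median of wells with control inhibitor compound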
#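 technique = Kinase-Glo luminescence, ATP depletion format | system = purified MetRS (methionyl-tRNA synthetase) enzyme from Trypanosoma brucei | timing = 15 min preincubation, 2 h reaction, all 25 °C | evaluation = percent inhibition versus plate control medians | dosing = single dose, 11.9 µM final nominal, 0.9% final DMSO | also added = substrates ATP, L-methionine and bulk Escherichia coli tRNA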
# MC4R barr agon = MC4R agonists recruiting beta-arrestin, primary screen, cell-based, luminescence, agonist arm of biased-ligand search. Melanocortin receptor 4 (Homo sapiens), P32245. U2OS MC4R beta-arrestin complementation; percent of melanotan II response, DMSO zero. activation, % at 8.9 µM. hit rate 0.98% among 360,000;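 active means activation above a per-plate cutoff, the mean activation of sample wells on that plate plus 3 SD, cut at about 8% in these data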
# Target sequence (P32245 whole entry, looked up): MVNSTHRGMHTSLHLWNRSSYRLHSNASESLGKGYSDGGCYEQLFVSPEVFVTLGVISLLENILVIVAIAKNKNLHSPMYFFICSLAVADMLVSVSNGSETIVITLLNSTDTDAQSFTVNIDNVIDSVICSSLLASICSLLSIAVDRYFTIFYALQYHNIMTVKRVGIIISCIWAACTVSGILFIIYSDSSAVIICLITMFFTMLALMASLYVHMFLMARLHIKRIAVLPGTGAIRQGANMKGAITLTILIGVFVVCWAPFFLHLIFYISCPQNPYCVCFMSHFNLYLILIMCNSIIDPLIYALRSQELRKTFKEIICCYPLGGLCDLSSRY
# ABCB6 inh 2 = ABCB6 transporter inhibitors, primary screen, K562-ABCB6 cells, flow cytometry, MLPCN library | ATP-binding cassette sub-family B member 6 (Homo sapiens), Q9NP58 | K562-ABCB6 porphyrin accumulation, 1 h; hits give low values | fluorescence ratio to DMSO, % at 10 µM | hit rate 0.19% among 360,000;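 active means fluorescence ratio to DMSO below 75%, the collection mean minus 3 SD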;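 further: signal is porphyrin accumulated inside mitochondria; 100% equals median channel fluorescence of DMSO control wells; lower ratio means ABCB6 inhibition with less porphyrin fluorescence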
# Exocytosis inh = LAMP-1 surface exposure blockers, TALL-104 cells – cell-based, flow cytometry, MLPCN library, primary screen | TALL-104 LAMP-1 surface exposure; cells stimulated with thapsigargin and PMA | inhibition, % at 10 µM | hit rate 0.66% among 360,000 | AID 651702, 2012;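 active means inhibition above about 55%, limit read from the data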
# MC4R antagonist = MC4R antagonists of cAMP signaling, primary screen, cell-based, TR-FRET, antagonist arm of biased-ligand search. Melanocortin receptor 4 (Homo sapiens), P32245. MC4R-expressing cells, MTII-stimulated cAMP, LANCE TR-FRET. hit rate 0.48% among 360,000. inhibition, % at 6.5 µM;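 active means inhibition above its plate's cutoff, the mean of tested wells on that plate plus 3 SD, cut at about 29% in these data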;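 further: 0% = Melanotan II alone and 100% = Melanotan II plus saturating MCL0020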
#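 System: U2OS cells stably expressing human melanocortin 4 receptor (MC4R). Reagent: Melanotan II challenge after compound preincubation. Doses: 6.5 µM. Times: 30-min compound, 1-h challenge, 1-h detection, room temperature. Measured by: TR-FRET with Eu-cAMP and labeled anti-cAMP, 671 nm. Replicates: singlicate.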
# iPSC survival up = enhancers of single-cell hiPSC survival, primary screen, ATPlite luminescence | 100% = ROCK inhibitor wells, 0% = DMSO | survival enhancement, % at 20 µM | hit rate 0.044% among 360,000 | AID 602274, 2012; in the data active means survival enhancement above about 18%;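 further: cells exposed to compounds for 16 hours before the ATP read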
# TbMetRS confirm = T. brucei MetRS inhibitors, confirmation, biochemical, luminescence | shares compounds with Tb MetRS inh | T. brucei MetRS enzyme, luminescence (ATP depletion) | inhibition, % at 11.9 µM | hit rate 93% among 1,400 | AID 624412, 2012; in the data active means inhibition above about 7%
# Jurkat tox = Jurkat T cell cytotoxicity, cytotoxicity control for T. brucei MetRS inhibitor project, luminescence, high throughput. shares compounds with Tb MetRS inh. Jurkat cells viability, ATP luminescence. inhibition, % at 8.3 µM. hit rate 12% among 1,400. AID 624413, 2012; in the data active means inhibition above about 15%;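 further: 0% = vehicle and 100% = reference inhibitor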
# Tb MetRS inh FP = T. brucei MetRS inhibitors, orthogonal assay for T. brucei MetRS inhibitor project, biochemical, fluorescence polarization. purified T. brucei MetRS. shares compounds with Tb MetRS inh. hit rate 44% among 1,400. inhibition, % at 11.9 µM; in the data active means inhibition above about 17%;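 further: 0% = vehicle wells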
# Granule exo CP1 = inhibitors of lytic granule exocytosis, confirmation, TALL-104 cells, flow cytometry, Cherry Pick01; LAMP-1 externalization; stimulated with PMA plus thapsigargin; inhibition, % at 10 µM; shares compounds with Exocytosis inh; hit rate 11% among 1,500; AID 651954, 2012; in the data active means inhibition above about 60%;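 further: 0% = stimulated vehicle wells and 100% = unstimulated wells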
# Starred values were filed as active, the others as inactive; · = no result shown. A selection: hits, their analogues and other compounds. The true share with any hit is near 2.6%.
SMILES,Tb MetRS inh,MC4R barr agon,ABCB6 inh 2,Exocytosis inh,MC4R antagonist,iPSC survival up,Granule exo CP1,others
FC(F)(F)Oc1ccc(C2NCc3ccccc3-n3cccc32)cc1 (stereo not drawn),-0.9,1.0,98.0,59.2*,-0.4,0.1,-15.3,
COc1ccc(-c2ccc3c(c2)CN(c2cccc(Cl)c2)Cc2cnnn2-3)cc1,-0.6,·,98.0,88.0*,·,-0.5,-11.9,
CC12CC[C@H]3[C@@H](CCC4(O)C[C@H](O)CCC34/C=N/NC(=O)c3ccccc3Cl)C1(O)CCC2C1=CC(=O)OC1 (stereo partly drawn),-0.1,-0.6,95.0,-2.9,3.9,0.0,·,
CCOC(=O)c1c(C)n(Cc2ccccc2)c2ccc(OCC(O)CN3C(=O)CNC3=O)cc12 (stereo not drawn),-0.4,-0.7,97.0,1.4,-25.0,0.6,·,
CC(C)Nc1ccc(Nc2ccccc2)cc1,-0.3,-6.1,106.0,100.4*,8.1,-0.5,51.6,
Clc1cccc(N2Cc3cc(-c4ccccc4)ccc3-n3nncc3C2)c1,-0.1,·,99.0,98.9*,·,-1.6,-12.7,
CC(=O)CCC(C)=O,-1.0,0.4,100.0,-2.6,7.8,3.7,·,
CCOC(=O)[C@]12Cc3cc(OC)ccc3[C@H]1N(C1CCCCC1)C(=O)c1ccccc12,-0.7,·,98.0,66.9*,·,-1.1,-9.9,
O=c1[nH]c(=O)n(-c2ccc(F)cc2)c(O)c1/C=C1\C=Nc2ccccc21,-1.6,0.4,109.0,55.7*,-24.9,-0.6,-2.9,
CC(Cc1ccc(O)cc1)NCC(O)c1ccc(O)c(O)c1 (stereo not drawn),0.2,-2.5,99.0,65.7*,-0.8,0.1,-2.1,
CN1C(=O)C(=Cc2ccc(N3CCOCC3)o2)C(=O)N(C)C1=O,-0.3,1.2,107.0,-0.9,-0.2,3.1,·,
NN=C1C(Cl)=C(Cl)C(Cl)=C1Cl,0.0,4.5,104.0,-2.2,0.8,1.8,·,
CC(C)N=C(NC(C)C)N1CC1,-0.2,2.2,97.0,3.3,19.7,-1.2,·,
CN(C(=O)Cc1ccc2c(c1)OCO2)C1CCCN(Cc2ccccc2F)C1 (stereo not drawn),0.0,-1.0,95.0,-4.6,12.3,-0.6,·,
CCOC(=O)[C@]12Cc3cc(OC)ccc3[C@H]1N(C)C(=O)c1ccccc12,-0.1,·,97.0,-0.4,·,-0.4,·,
Fc1cccc(CNCCc2c[nH]c3ccccc23)c1,-0.2,0.9,99.0,6.9,14.2,-0.6,·,
CCOc1ccccc1CN1C2CCC1CC(c1ccc(C)cc1)C2 (stereo not drawn),-0.5,5.8,102.0,67.1*,4.0,-0.2,-13.4,
CCC(C)NC(=O)c1c(N)n(CCCOC)c2nc3ccccc3nc12 (stereo not drawn),5.7*,2.4,90.0,5.2,2.8,-1.7,·,TbMetRS confirm=4.9;Jurkat tox=3.6;Tb MetRS inh FP=-0.1
CCOC(=O)[C@]12Cc3cc(Cl)ccc3[C@H]1N(C1CCCCC1)C(=O)c1ccccc12,-0.9,·,101.0,82.8*,·,-1.9,8.2,
Cc1cccc(C)c1-n1nnnc1C(C1CC1)N1CCC2(CC1)C(=O)NCN2c1ccccc1 (stereo not drawn),-0.5,·,92.0,8.8,·,-1.7,·,
S=C(NC1CCCCC1)N1CCC(c2cnc[nH]2)CC1,-0.7,-0.2,99.0,-1.0,-3.8,-2.5,·,
CC1CCCCN1CC(=O)c1ccc2cc[nH]c2c1 (stereo not drawn),-0.4,0.5,98.0,-11.9,2.8,1.8,·,
CN1CCC(N(C)c2nc(-c3ccc([N+](=O)[O-])cc3)nc3ccccc23)CC1,-1.3,0.0,96.0,17.0,4.4,-6.8,·,
Cc1cccc(CNCCc2c[nH]c3ccccc23)c1,-0.1,2.3,98.0,80.0*,-3.8,-0.7,-11.0,
COc1ccc2ccc(O)c(CN3CC=C(c4ccccc4)CC3)c2c1,0.4,4.4,98.0,91.7*,4.5,-2.2,16.8,
SMILES,Tb MetRS inh,MC4R barr agon,ABCB6 inh 2,Exocytosis inh,MC4R antagonist,iPSC survival up,Granule exo CP1,others
O=c1c2ccccc2nc(-c2ccccc2)n1-c1ccc(O)cc1,0.6,-0.8,94.0,-2.4,3.3,0.8,·,
COc1ccc(C(=O)CC(c2ccc(OC)c(OC)c2)c2c(O)c3ccccc3oc2=O)cc1OC (stereo not drawn),-0.3,-0.7,96.0,-7.7,-0.3,2.2,·,
COC1=CC2[C@@H]3Cc4ccc(OC)c(O)c4[C@]2(CCN3C)CC1=O (stereo partly drawn),-1.8,-0.6,107.0,0.8,8.4,-0.7,·,
Cc1cccc(C)c1-n1nnnc1C(c1ccccc1OC(F)(F)F)N1CCC(n2c(=O)[nH]c3ccccc32)CC1 (stereo not drawn),-0.2,·,108.0,13.3,·,3.3,·,
CCCN1CCc2cc(O)cc3c2[C@H]1Cc1ccc(O)c(O)c1-3,0.1,-2.3,102.0,64.6*,-14.1,-1.2,-12.6,
C#CCOc1ccc2c(c1)c(C(C)=O)c(C)n2Cc1ccccc1,-1.0,1.1,91.0,59.7*,-4.8,-0.7,-3.8,
CCc1ccc(CNCCc2ccc(F)cc2)cc1,0.4,0.5,100.0,-1.8,3.4,0.7,·,
CCCCCN1C(=O)c2cc(OC)ccc2[C@@]2(C(=O)OCC)Cc3cc(Cl)ccc3[C@@H]12,-1.2,·,101.0,62.8*,·,-2.3,-0.4,
Cc1ccccc1CC(=O)N(CCN(C)C)CC1CCCN(Cc2ccccc2F)C1 (stereo not drawn),-0.4,0.6,90.0,61.5*,7.4,0.2,-4.7,
